Measured values from ChEMBL document CHEMBL1144684, “Evaluation of a series of naphthamides as potent, orally active vascular endothelial growth factor receptor-2 tyrosine kinase inhibitors” (J Med Chem, 2008).

Tests used:
[1] = AUC (0 to 24 hrs) in human HT29 cell xenografted CD1 nu/nu mouse at 10 mg/kg, po qd; type: ADME, organism-based, HT-29; set-up: time < 24 hr, dose 10 mg/kg, route oral; conditions: in vivo
[2] = AUC (0 to 24 hrs) in dog at 0.5 mg/kg, po; type: ADME, organism-based, Canis lupus familiaris; set-up: time < 24 hr, dose 0.5 mg/kg, route oral; conditions: plasma
Procedure, shortened: (§1)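 Compound given iv and po as single doses; vehicles: mouse iv PEG 400, po OraPlus; dog iv DMSO, po 1% Tween-80/2% HPMC/97% water; cynomolgus iv propylene glycol, po suspension.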

[3] = Cmax in VEGF-soaked disk implanted in Sprague-Dawley rat; type: ADME, organism-based; conditions: in vivo
[4] = target: Tyrosine-protein kinase Lck (Homo sapiens, UniProt P06239); assay: Inhibition of Lck
Sequence of Tyrosine-protein kinase Lck (P06239 whole entry): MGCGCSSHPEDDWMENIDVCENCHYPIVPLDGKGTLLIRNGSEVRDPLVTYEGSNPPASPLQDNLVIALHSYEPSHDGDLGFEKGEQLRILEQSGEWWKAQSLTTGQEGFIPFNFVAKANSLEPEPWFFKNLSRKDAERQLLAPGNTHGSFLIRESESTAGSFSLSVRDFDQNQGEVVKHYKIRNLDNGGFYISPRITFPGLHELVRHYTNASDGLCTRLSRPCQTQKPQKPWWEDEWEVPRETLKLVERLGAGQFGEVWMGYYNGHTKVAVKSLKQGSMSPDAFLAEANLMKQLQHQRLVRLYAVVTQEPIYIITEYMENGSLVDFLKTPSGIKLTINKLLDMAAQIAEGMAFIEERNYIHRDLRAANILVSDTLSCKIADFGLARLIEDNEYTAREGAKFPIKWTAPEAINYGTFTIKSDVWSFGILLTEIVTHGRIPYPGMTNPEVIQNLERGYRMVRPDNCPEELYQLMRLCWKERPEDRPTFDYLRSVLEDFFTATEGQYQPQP

[5] = Protein binding in mouse plasma; type: ADME, cell-free; conditions: read-out: PPB (converted)
Procedure, shortened: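 Compound spiked into plasma at 5 µg/mL (12.9 µM) from a DMSO stock, incubated 37 °C 15 min, then ultracentrifuged 3 h at 37 °C. Supernatant below lipid layer measured by LC-MS (n = 6) against QC in plasma filtrate; % bound = 1 − (centrifuged concentration / mean QC) × 100.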

[6] = Mean residence time in dog at 0.5 mg/kg, iv; type: ADME, organism-based, Canis lupus familiaris; set-up: dose 0.5 mg/kg, route intravenous; conditions: in vivo
Procedure, shortened: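 Intravenous dosing of male/unspecified animals per species; vehicles: mouse 2 mg/kg in Peg 400, dog 0.5 mg/kg in DMSO, cynomolgus monkey 0.5 mg/kg in propylene glycol. Parameters from plasma concentration–time data by noncompartmental analysis.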

Liver microsomes = assay: Metabolic stability assessed as covalent binding in presence of NADPH in human liver microsomes at 10 uM after 1 hr; type: ADME, Microsome
Procedure, shortened: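 14C-labelled compound at 10 µM with human or rat liver microsomes (1 mg/mL) in 0.1 M potassium phosphate pH 7.4, with or without 1 mM NADPH and 1 mM glutathione, 60 min; quenched with ice-cold acetonitrile. Pellet washed with 80% methanol and ethanol/ether, solubilized, protein by BCA, radioactivity by scintillation counting.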

[7] = Mean residence time in cynomolgus monkey at 0.5 mg/kg, iv; type: ADME, organism-based, Macaca fascicularis; set-up: dose 0.5 mg/kg, route intravenous; conditions: in vivo; procedure, shortened: as §1

Work on COc1cc2nccc(Oc3ccc4c(C(N)=O)cccc4c3)c2cc1OC yielded an AUC at 24 h [1] of 3.9 µM·h, an AUC(0-t) at 24 h [2] of 3650 ng·h/mL and a Cmax [3] of 50 nM. It also gave an IC50 [4] of 300 nM, a fraction unbound [5] of 0.027 and an MRT [6] of 18 h. For the same compound, the Stability (Liver microsomes) was 36 pmol/mg/h and the MRT [7] was 8.6 h.
